Measured values: ChEMBL document CHEMBL3046408, “Disease control effect of strevertenes produced by Streptomyces psammoticus against tomato fusarium wilt” (J Agric Food Chem, 2011)
In brackets after ≈: the same amount, converted by molar mass. Activity calls are given as the source filed them. No cut-off for these calls is given here.

Tests used:
[1] = test system: Fusarium oxysporum f. sp. cucumerinum; assay: Antifungal activity against Fusarium oxysporum f.sp. cucumerinum assessed as complete growth inhibition after 1 to 3 days by CLSI M38-A method; assay type: functional
Procedure, shortened: (§1)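 Broth microdilution in 96-well plates following CLSI M38-A. Conidial suspensions were dispensed to a final (0.5-5) × 10^4 spores/mL, with compound at final 0.125 to 64 μg/mL. Plates were incubated at 28 °C for 1-3 days. MIC was read visually as the lowest concentration giving complete growth inhibition.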

[2] = test system: Ilyonectria destructans; assay: Antifungal activity against Ilyonectria radicicola assessed as complete growth inhibition after 1 to 3 days by CLSI M38-A method; assay type: functional; procedure, shortened: as §1
[3] = test system: Fusarium oxysporum f. sp. lycopersici; assay: Antifungal activity against Fusarium oxysporum f.sp. lycopersici assessed as complete growth inhibition after 1 to 3 days by CLSI M38-A method; assay type: functional; procedure, shortened: as §1
[4] = test system: Aspergillus oryzae; assay: Antifungal activity against Aspergillus oryzae assessed as complete growth inhibition after 1 to 3 days by CLSI M38-A method; assay type: functional; procedure, shortened: as §1
[5] = test system: Cercospora canescens; assay: Antifungal activity against Cercospora canescens assessed as complete growth inhibition after 1 to 3 days by CLSI M38-A method; assay type: functional; procedure, shortened: as §1
[6] = test system: Fusarium oxysporum f. sp. lycopersici; assay: Antifungal activity against Fusarium oxysporum f.sp. lycopersici JCM 12575 in tomato plants assessed as inhibition of Fusarium wilt disease severity at 1 ug/mL measured after 10 days of inoculation under green house condition; assay type: functional, organism-based
Procedure, shortened: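 Greenhouse assay. F. oxysporum f.sp. lycopersici JCM 12575 was grown in Czapek Dox broth at 28 °C for 14 days, and the inoculum was 2 × 10^6 conidia/mL. Wounded tomato seedling roots were dipped for 10 min, potted, and soil-drenched with 5 mL of compound (1, 10, 100, 500 μg/mL); controls received sterile water. Plants spent 24 h in a 28 °C dew chamber, then went to the greenhouse. Disease severity was scored 0-5 at 10 days post-inoculation.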

[7] = test system: Solanum lycopersicum; assay: Phytotoxicity in Solanum lycopersicum (tomato) plants upto 500 ug/mL; assay type: organism-based; conditions: in vivo
[8] = test system: Colletotrichum gloeosporioides; assay: Antifungal activity against Colletotrichum gloeosporioides assessed as complete growth inhibition after 1 to 3 days by CLSI M38-A method; assay type: functional; procedure, shortened: as §1
[9] = test system: Alternaria brassicicola; assay: Antifungal activity against Alternaria brassicola assessed as complete growth inhibition after 1 to 3 days by CLSI M38-A method; assay type: functional; procedure, shortened: as §1
[10] = test system: Colletotrichum orbiculare; assay: Antifungal activity against Colletotrichum orbiculare assessed as complete growth inhibition after 1 to 3 days by CLSI M38-A method; assay type: functional; procedure, shortened: as §1
[11] = test system: Rhizoctonia solani; assay: Antifungal activity against Rhizoctonia solani assessed as complete growth inhibition after 1 to 3 days by CLSI M38-A method; assay type: functional
Procedure, shortened: (§2)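 CLSI M38-A microdilution in 96-well plates, inoculated with mycelial-fragment suspensions at a final (0.5-5) × 10^4 fragments/mL. Compound was added at final concentrations from 0.125 to 64 μg/mL. After 1-3 days at 28 °C, MIC was scored by eye as the lowest concentration completely inhibiting growth.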

[12] = test system: Sclerotinia sclerotiorum; assay: Antifungal activity against Sclerotinia sclerotiorum assessed as complete growth inhibition after 1 to 3 days by CLSI M38-A method; assay type: functional; procedure, shortened: as §2
[13] = test system: Colletotrichum coccodes; assay: Antifungal activity against Colletotrichum cocodes assessed as complete growth inhibition after 1 to 3 days by CLSI M38-A method; assay type: functional; procedure, shortened: as §1
[14] = test system: Alternaria mali; assay: Antifungal activity against Alternaria mali assessed as complete growth inhibition after 1 to 3 days by CLSI M38-A method; assay type: functional; procedure, shortened: as §1
[15] = test system: Diaporthe citri; assay: Antifungal activity against Diaporthe citri assessed as complete growth inhibition after 1 to 3 days by CLSI M38-A method; assay type: functional
Procedure, shortened: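 Broth microdilution following CLSI M38-A. Mycelial-fragment suspension of the fungus at a final (0.5-5) × 10^4 fragments/mL. Antibiotic added to final concentrations of 0.125 to 64 μg/mL. Incubated at 28 °C for 1-3 days. Wells read visually; MIC is the lowest concentration giving complete growth inhibition.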

SMILES | MIC [1] [µg/mL] | MIC [2] [µg/mL] | MIC [3] [µg/mL] | MIC [4] [µg/mL] | MIC [5] [µg/mL] | inhibition [6] | Activity [7] | MIC [8] [µg/mL] | MIC [9] [µg/mL] | MIC [10] [µg/mL] | MIC [11] [µg/mL] | MIC [12] [µg/mL] | MIC [13] [µg/mL] | MIC [14] [µg/mL] | MIC [15] [µg/mL]
C[C@H]1/C=C/C=C/C=C/C=C/C=C/[C@@H](O)[C@H](C(=O)O)[C@H](O)C[C@H](O)CCC[C@H](O)C[C@H](O)C[C@H](O)[C@@H](C)C(=O)O[C@@H]1C [STREVERTENE A] | 16 (≈ 27.6 µM) | 16 (≈ 27.6 µM) | 16 (≈ 27.6 µM) | 16 (≈ 27.6 µM) | 16 (≈ 27.6 µM) | Active | Non-toxic | 8 (≈ 13.8 µM) | > 64 | 8 (≈ 13.8 µM) | > 64 | 8 (≈ 13.8 µM) | 8 (≈ 13.8 µM) | 16 (≈ 27.6 µM) | 32 (≈ 55.1 µM)
CC[C@H]1C(=O)O[C@H](C)[C@@H](C)/C=C/C=C/C=C/C=C/C=C/[C@@H](O)[C@H](C(=O)O)[C@H](O)C[C@H](O)CCC[C@H](O)C[C@H](O)C[C@@H]1O [STREVERTENE B] | 8 (≈ 13.5 µM) | 16 (≈ 26.9 µM) | 8 (≈ 13.5 µM) | 10 (≈ 16.8 µM) | 32 (≈ 53.8 µM) | Active | Non-toxic | 8 (≈ 13.5 µM) | > 64 | 4 (≈ 6.73 µM) | > 64 | 8 (≈ 13.5 µM) | 8 (≈ 13.5 µM) | 16 (≈ 26.9 µM) | 32 (≈ 53.8 µM)
